Columns and labels:
Rattus norvegicus [1] = experiment: In vivo threshold minimum effective dose for inhibition of rat paw-swelling after oral bid dosing for 14 days; assay type: functional
Rattus norvegicus [2] = experiment: Inhibition of TNF-alpha production in rat joint after oral administration at 3 mg/Kg; assay type: functional
Mus musculus [3] = organism: Mus musculus; experiment: Inhibitory concentration against TNF-alpha production in mouse macrophages; assay type: functional
Mus musculus [4] = experiment: In vivo threshold minimum effective dose for inhibition of LPS-induced TNF-alpha production in mice after oral administration; assay type: functional
[5] = biological target: Mitogen-activated protein kinase 14 (Homo sapiens, UniProt Q16539); experiment: Inhibition of human recombinant Mitogen activated protein kinase p38 alpha activity using ATP[gamma-33P] and EGFR 21mer-peptide
Sequence of Mitogen-activated protein kinase 14 (Q16539 whole entry): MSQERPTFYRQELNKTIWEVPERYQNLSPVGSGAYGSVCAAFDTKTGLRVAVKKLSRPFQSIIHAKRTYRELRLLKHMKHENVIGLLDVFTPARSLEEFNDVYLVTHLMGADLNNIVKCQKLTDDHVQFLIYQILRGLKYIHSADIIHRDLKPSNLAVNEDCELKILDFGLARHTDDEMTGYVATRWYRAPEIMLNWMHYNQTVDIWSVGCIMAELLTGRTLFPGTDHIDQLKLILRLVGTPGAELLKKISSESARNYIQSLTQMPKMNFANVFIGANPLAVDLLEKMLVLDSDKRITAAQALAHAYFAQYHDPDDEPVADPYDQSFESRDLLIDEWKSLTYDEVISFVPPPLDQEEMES
Procedure, shortened: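 Recombinant human p38α, filter binding format with ATP[γ-33P] and EGFR 21-mer peptide substrate; IC50 in nM, n determinations per compound.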

[6] = (§1) Area under concentration-curve (from 0-infinity) for a compound in plasma of rats after oral administration; assay type: ADME; parameters: time infinity, route oral; conditions: rat
Rattus norvegicus [7] = experiment: In vivo threshold minimum effective dose for inhibition of bone erosion and cartilage destruction in rat after oral bid dosing for 14 days; assay type: functional
Cytochrome P450 3A4 = Cytochrome P450 3A4 (Homo sapiens, UniProt P08684); experiment: In vitro inhibitory concentration against Cytochrome P450 3A4; assay type: ADME
Sequence of Cytochrome P450 3A4 (P08684 whole entry): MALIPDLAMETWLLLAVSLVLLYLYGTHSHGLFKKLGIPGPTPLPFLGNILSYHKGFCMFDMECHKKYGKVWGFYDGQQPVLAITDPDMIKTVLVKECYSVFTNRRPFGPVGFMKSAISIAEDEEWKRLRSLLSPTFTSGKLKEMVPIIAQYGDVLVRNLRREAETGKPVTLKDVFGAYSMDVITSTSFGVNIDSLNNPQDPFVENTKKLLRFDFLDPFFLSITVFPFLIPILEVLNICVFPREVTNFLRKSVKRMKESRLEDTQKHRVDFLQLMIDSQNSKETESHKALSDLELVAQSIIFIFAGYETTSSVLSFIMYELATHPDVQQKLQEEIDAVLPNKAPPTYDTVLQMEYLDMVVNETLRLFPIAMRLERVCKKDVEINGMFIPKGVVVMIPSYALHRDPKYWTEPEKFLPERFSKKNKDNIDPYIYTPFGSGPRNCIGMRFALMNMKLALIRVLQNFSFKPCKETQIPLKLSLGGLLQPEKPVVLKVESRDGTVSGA

[8] = Bioavailability of compound in rat plasma after oral administration; assay type: ADME, organism-based
[9] = as §1; assay type: ADME; parameters: route oral, time infinity; conditions: rat

Compound | IC50 (Mus musculus [3]) | IC50 [5] | AUC 0-inf [6] | IC50 (Cytochrome P450 3A4) | bioavailability [8] | AUC 0-inf [9] | TMED50 (Rattus norvegicus [1]) | inhibition in vivo at 3 mg/kg (Rattus norvegicus [2]) | TMED50 (Mus musculus [4]) | TMED50 (Rattus norvegicus [7])
CC(C)(C)c1nc(-c2ccc(F)cc2F)c(-c2ccc3nc(N)n(S(=O)(=O)C(C)(C)C)c3c2)[nH]1.CS(=O)(=O)O | 1.6 nM | 4.8 nM | 28.3 µM·h |  |  |  | 1.5 mg/kg | 82% | 5.3 mg/kg | 4.2 mg/kg
CC(C)S(=O)(=O)n1c(N)nc2ccc(-c3[nH]cnc3-c3ccccc3)cc21 | 31.8 nM | 4.2 nM | 3.7 µM·h | 1600 nM |  |  |  |  | 19.8 mg/kg | 
CS(=O)(=O)O.CS(=O)(=O)O.Nc1nc2ccc(-c3[nH]c(-c4c(F)cccc4F)nc3-c3ccccc3)cc2n1S(=O)(=O)C1CCCC1 | 6 nM | 19.9 nM | 0.9 µM·h | 13000 nM |  |  |  |  | 5.1 mg/kg | 
CC(C)S(=O)(=O)n1c(N)nc2ccc(-c3c(-c4ccc(F)cc4)ncn3C)cc21 | 720 nM | 20.7 nM |  |  |  |  |  |  |  | 
CC(C)CN1CCC(c2nc(-c3ccc4nc(N)n(S(=O)(=O)C(C)C)c4c3)c(-c3ccccc3)[nH]2)CC1 | 27.9 nM | 5.5 nM |  | 5300 nM |  |  |  |  | 7.3 mg/kg | 
Cc1ccc(-n2nc(C(C)(C)C)cc2NC(=O)Nc2ccc(OCCN3CCOCC3)c3ccccc23)cc1 [DORAMAPIMOD] |  |  |  |  |  |  | 15 mg/kg | 55% |  | 30 mg/kg
OCCC#Cc1nc(-c2ccc(F)cc2)c(-c2ccncc2)n1CCCc1ccccc1 [RWJ-67657] |  |  |  |  |  |  | >30 mg/kg | < 50% |  | >30 mg/kg
COc1nccc(-c2c(-c3ccc(F)cc3)ncn2C2CCNCC2)n1 [SB-242235] |  |  |  |  |  |  | 5 mg/kg |  |  | 7 mg/kg

The remaining compounds from weak to strong by IC50 (Mus musculus [3]), led by results:

IC50 (Mus musculus [3]) | IC50 [5] | AUC 0-inf [6] | IC50 (Cytochrome P450 3A4) | bioavailability [8] | AUC 0-inf [9] | Compound | TMED50 (Rattus norvegicus [1]) | inhibition in vivo at 3 mg/kg (Rattus norvegicus [2]) | TMED50 (Mus musculus [4]) | TMED50 (Rattus norvegicus [7])
4460 nM | 125 nM |  |  |  |  | CC(C)S(=O)(=O)n1c(N)nc2ccc(-c3c(-c4ccc(F)cc4)ncn3C3CCNCC3)cc21 |  |  |  | 
2880 nM | 2.7 nM |  |  |  |  | CC(C)S(=O)(=O)n1c(N)nc2ccc(-c3nc(C4CCNCC4)[nH]c3-c3ccccc3)cc21 |  |  |  | 
65.7 nM | 4.3 nM | 1.4 µM·h | 800 nM |  |  | CC(C)S(=O)(=O)n1c(N)nc2ccc(-c3[nH]cnc3-c3ccc(F)cc3)cc21.CS(=O)(=O)O.CS(=O)(=O)O |  |  | 9.6 mg/kg | 
47.2 nM | 4.7 nM |  | 4400 nM |  |  | CCc1nc(-c2ccc(F)cc2)c(-c2ccc3nc(N)n(S(=O)(=O)C(C)C)c3c2)[nH]1.CS(=O)(=O)O |  |  | 6.5 mg/kg | 
31.1 nM | 15.9 nM | 13.5 µM·h | 31800 nM |  |  | CC(C)S(=O)(=O)n1c(N)nc2ccc(-c3[nH]c(C(C)(C)C)nc3-c3ccc(F)cc3)cc21.CS(=O)(=O)O.CS(=O)(=O)O |  |  | 3.9 mg/kg | 
28.6 nM | 4.5 nM | 12.8 µM·h | 6100 nM |  |  | CC(C)c1nc(-c2ccc(F)cc2)c(-c2ccc3nc(N)n(S(=O)(=O)C(C)C)c3c2)[nH]1.CS(=O)(=O)O |  |  | 4.9 mg/kg | 
10.3 nM | 4.9 nM |  | 6300 nM |  | 5.4 µM·h | CC(C)S(=O)(=O)n1c(N)nc2ccc(-c3nc(-c4c(F)cccc4F)[nH]c3-c3ccccc3)cc21 |  |  | 5.2 mg/kg | 
8.8 nM | 22.8 nM | 9.8 µM·h |  |  |  | CN(C)S(=O)(=O)n1c(N)nc2ccc(-c3[nH]c(-c4c(F)cccc4F)nc3-c3ccccc3)cc21.CS(=O)(=O)O.CS(=O)(=O)O |  |  | 12.5 mg/kg | 
6.2 nM | 4.4 nM | 14.6 µM·h |  |  |  | CC(C)S(=O)(=O)n1c(N)nc2ccc(-c3[nH]c(C(C)(C)C)nc3-c3ccc(F)cc3F)cc21.CS(=O)(=O)O | 1.5 mg/kg | 81% | 2.2 mg/kg | 8.1 mg/kg
3.4 nM | 15.3 nM | 17 µM·h |  | 55% |  | CC(C)S(=O)(=O)n1c(N)nc2ccc(-c3[nH]c(-c4c(Cl)cccc4Cl)nc3-c3ccccc3)cc21.CS(=O)(=O)O |  |  | 2.5 mg/kg | 

— ChEMBL document CHEMBL1143559, “Design of potent and selective 2-aminobenzimidazole-based p38alpha MAP kinase inhibitors with excellent in vivo efficacy” (J Med Chem, 2005)
